# MEX-5 binding: C. elegans MEX-5 TCR-2 RNA binding activity; Q9XUB2; MEX-5/FITC-TCR2 RNA binding, fluorescence polarization; active compounds read low; activity score (negative = inhibition of binding), % at 10 µM; 300,000 tested, 0.38% active; AID 1832;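 active means inhibition past about -25% in most replicates, and total fluorescence under double the plate's negative control median, limit read from the data; inconclusive means replicates evenly split on the limit, or fluorescence at least double controls; inactive means too little inhibition in most replicates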
# proKLK7 act: proKLK7 (human) activation, primary screen; activation, % at 7 µM; purified proKLK7, EDANS-DABCYL substrate fluorescence; 100% is mature enzyme control, 0% vehicle; 370,000 tested, 0.9% active; P49862;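 active means activation above the mean of all tested compounds plus 3 SD, computed per campaign excluding outliers beyond control limits, cut at about 13% in these data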
# Target sequence (P49862 whole entry, looked up): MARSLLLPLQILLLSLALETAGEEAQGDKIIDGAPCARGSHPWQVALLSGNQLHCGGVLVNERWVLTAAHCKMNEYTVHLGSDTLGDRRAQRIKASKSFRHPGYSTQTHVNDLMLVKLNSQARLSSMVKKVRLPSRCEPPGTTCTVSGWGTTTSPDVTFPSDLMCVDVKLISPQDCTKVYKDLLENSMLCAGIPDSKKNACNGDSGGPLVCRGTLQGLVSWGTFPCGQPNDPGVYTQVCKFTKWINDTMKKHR
# Runt-CBFb FRET: Runt domain-CBFb interaction inhibition | 220,000 tested, 0.46% active | inhibition, % at 20 µM | Cerulean-Runt/Venus-CBFb FRET ratio 530/480, 1 h | AID 1496;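 active means inhibition over about 50% at 20 µM in the single-dose screen, limit read from the data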
#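 Assay system: Cerulean-tagged RUNX1 Runt domain (FRET donor) fusion protein / Amount: 100 nM each of Venus-CBFb and Cerulean-Runt domain / Medium: Tris buffer pH 7.5 with salts and BSA / Also added: Venus-CBFb 100 nM / Schedule: 1 h complex formation plus 1 h compound treatment, room temperature / Signal: FRET fluorescence / Read-out: loss of energy transfer signal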
# RanGTP-Impb inh: disruptors of Ran-importin-beta complex formation – biochemical, FRET, CFP-Ran, YFP-importin-beta, homogeneous, primary screen | inhibition, % (no concentration beside the values) | 300,000 tested, 1.1% active | AID 2216 | cell-free CFP-Ran/YFP-importin-beta FRET ratio;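 active means more than half of the replicate wells show a fall in the fluorescence ratio signal beyond about 16%, limit read from the data, passing the limit was not always enough; inconclusive means exactly half of the replicate wells pass the set limit; inactive means fewer than half of replicates pass the limit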
# Runt-SMMHC FRET: blocks binding of human RUNX1 Runt domain to CBFb-SMMHC | Q01196+Q13951 | AID 1434 | Cerulean-Runt/Venus-CBFb-SMMHC FRET ratio 530/480, 1 h | 220,000 tested, 0.74% active | inhibition, % at 20 µM;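 active means mean inhibition across duplicate retests at 20 µM reaching about 50%, limit read from the data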;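 further: inhibitors lower the FRET ratio by blocking Runt binding to CBFb-SMMHC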
# A number is an active result; . = inactive; ? = inconclusive; / = no result shown. In the library only some 2.1% were active in any assay of this set; here they are far more common.
SMILES,MEX-5 binding,proKLK7 act,Runt-CBFb FRET,RanGTP-Impb inh,Runt-SMMHC FRET
CCCN1CCc2c(sc(NC(=S)NC(=O)c3ccccc3)c2C#N)C1,.,.,.,159,93
C/C=C/C(=O)N1CCC(C(=O)NCC2COc3ccccc3O2)CC1 (configuration not stated),/,.,/,/,/
N=c1c(S(=O)(=O)c2ccccc2)cc2c(=O)n3ccccc3nc2n1Cc1ccco1,.,.,.,85.1,/
CCOC(=O)c1cc(C(=O)OCC)c2cccc(C)n2c1=O,.,.,.,36,.
Cc1cc(N2C(=O)C(O)=C(C(=O)c3cc4ccccc4o3)C2c2ccc(Cl)cc2)no1 (configuration not stated),.,.,/,.,/
CCN(CC)C(=O)C1=C(C)N(Cc2ccc(C(C)(C)C)cc2)C(=O)C(CC(=O)NCC2CCCCC2)C1 (configuration not stated),/,.,/,/,/
CC(C)C1Nc2ccc(C(=O)O)cc2C2C=CCC21 (configuration not stated),-54,.,.,.,.
Cc1cc(N2CCN(C)CC2)ccc1NC(=O)c1cccc(S(=O)(=O)N2CCc3ccccc3C2)c1,.,.,.,.,.
CC1CCCC(C)N1C(=O)Cn1cnc2cc([N+](=O)[O-])ccc2c1=O (configuration not stated),.,.,.,?,.
COc1cc(NC(=O)C2(C)CCN2C(C)C)cc(OC)c1OC (configuration not stated),/,.,/,/,/
Cc1[nH]nc2c1C(c1ccccc1)C1=C(CC(C)(C)CC1=O)N2 (configuration not stated),.,/,.,.,.
N#Cc1c(NC(=O)CSc2ncc(-c3ccccc3)n2CC2CCCO2)sc2c1CCCC2 (configuration not stated),.,.,.,.,73
Cn1c(=O)nc2n(Cc3ccccc3)c3cccc(Cl)c3cc-2c1=O,.,.,95,64,60
CCC(=O)N1N=C(c2cccs2)CC1c1ccc(OC)cc1 (configuration not stated),.,.,/,.,/
CC(=O)c1cccc(NC(=O)c2ccc(Br)o2)c1,.,.,.,.,.
C#CCN(C[C@@H]1[C@@H](OC(=O)NC2CCCC2)[C@@H](OC(=O)NC2CCCC2)CN(C(=O)OC(C)C)N1C(=O)OC(C)C)S(=O)(=O)c1ccc(C)cc1,/,.,/,/,/
CCOC(=O)c1c(N)sc2c1CCN(CCc1ccccc1)C2,.,.,/,72.4,/
CC(C)(C)C(=O)O/N=C1\CCS(=O)(=O)c2sccc21,.,.,.,.,.
Cc1ccc(-c2c(NC(=O)c3ccc(F)cc3)nc3ncccn23)cc1,/,.,/,/,/
CCOC(=O)c1ccccc1NC(=O)COC(=O)CSCC(=O)Nc1cc(C)on1,.,.,/,.,/
COc1ccc(CCNC2=C(Cl)C(=O)N(CCc3ccccc3)C2=O)cc1OC,.,.,.,.,55.0
CCN(CC)c1ccc(/C=N/NC(=O)c2cccc(S(=O)(=O)Nc3ccccc3OC)c2)c(O)c1,-31.1,.,.,.,81.1
Cc1cc(OCc2ccc(C(=O)n3cccn3)o2)ccc1Cl,.,.,.,67,.
CSc1nc2c(=O)[nH]cnc2s1,/,.,/,/,/
COC(=O)C1=C(C)NC(C)=C(C(=O)OC)C1c1cn(-c2ccccc2)nc1-c1ccco1,.,55,.,.,.
SMILES,MEX-5 binding,proKLK7 act,Runt-CBFb FRET,RanGTP-Impb inh,Runt-SMMHC FRET
CCCCn1c(SCC(N)=O)nc2ccc(N3CCOCC3)cc2c1=O,.,16,.,.,.
CC(=O)Nc1ccc(C23CC4CC(CC(C4)C2)C3)cc1,.,.,/,26,/
COc1ccc(CN2CCCCC2C)c(C)c1C (configuration not stated),.,.,.,.,.
C#CCN(CC=C)Cc1ccc(OC)cc1OC,/,.,/,/,/
CCCn1c(N)c(NCCN2CCOCC2)c(=O)[nH]c1=O,-31,.,.,.,.
CCCn1c(=N)c(S(=O)(=O)c2ccccc2)cc2c(=O)n3ccccc3nc21,.,.,.,198.3,84.0
Cn1c(C(=O)NCCCN2CCOCC2)cc2c(=O)n(C)c3ccccc3c21,-42,.,.,?,.
CCOC(=O)c1ccc(NC(=O)N2CCN(c3ccccc3OC)CC2)cc1,.,.,.,27,.
O=C(c1ccc(F)cc1F)N1CCC(Oc2cccnc2)CC1,/,.,/,/,/
CCc1cc2c(=O)c(-c3nc4ccccc4[nH]3)coc2c(CN2CCCCC2C)c1O (configuration not stated),.,.,.,.,.

# Screening results from PubChem.
